Source: paper PMC6218153 (Journal of Alzheimer's Disease Reports, 2018)
Where no end group is shown, it is not given here.

How the values were obtained:
[1] = Metabolic stability in mouse plasma; assay type: in vitro ADME
How it was run: (§1)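 Test compound (100 μM stock in methanol) added to 1 μM final in plasma or brain homogenate (1:3 brain:PBS, w/v) and incubated at room temperature. Sampled at 15 and 30 min and 1, 2 and 4 h; time-zero samples pre-quenched with methanol. Proteins were methanol-precipitated; supernatant evaporated, reconstituted in 0.1% formic acid and analysed by LC/MS/MS. Duplicates per time point; results expressed as % of time 0.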

[2] = Metabolic stability in mouse brain homogenate; assay type: in vitro ADME
How it was run: as §1

[3] = Radiolabel distribution study of 3H-P8 after IV or IN delivery; assay type: in vivo; conditions: rat
How it was run: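 Adult male SD rats (n = 6/route) were anaesthetised with ketamine/xylazine/acepromazine. They received 0.5 mg test compound plus 60 μCi tritiated label in 60 μL over 18 min, either by IV infusion or by IN drops to alternating nares every 2 min while supine. Blood was drawn 10 and 20 min after dosing ended. At 30 min: cardiac puncture, saline perfusion, then tissue scintillation counting. Concentrations were derived from DPM, tissue weight and specific activity; values beyond 2 SD were excluded as outliers.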

## DEEEDEEL [P8, DEEEDEEL]
[1]
  half-life: > 4 h
  remaining at 2 h, 1 μM: 100%
[2]
  remaining at 2 h, 1 μM: 49.2%
[3]
  improvement of brain targeting, IN compared to IV delivery: approximately 4 fold
